# Screens from PubChem BioAssay.
# Most compounds without a hit are left out; they make up all but 3.1% or so of the library.
# A1 inh – inhibitors of the anti-apoptotic protein A1, read as caspase activation; MEF A1-2A-BIM cells, Caspase-Glo 3/7 luminescence, 3 h; percent of clofoctol response, vehicle zero; caspase activation, % (test concentration not listed); hit rate 0.066% among 330,000; AID 2462;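 active = over half of replicate activation scores above 10%, or exactly half above 10 with the replicate mean above 10; inconclusive = replicate mean below 10 yet half the replicates above 10; inactive = over half of replicates below 10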
# Calb FLC – C. albicans growth modulation with fluconazole; C. albicans CaCi-2 + fluconazole, Alamar Blue growth, 48 h; growth inhibition, % (no concentration beside the values); hit rate 0.57% among 300,000;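 active = growth inhibition above about 58% in most replicates, limit read from the data, passing the limit was not always enough; inconclusive = exactly half the replicates above a set limit; inactive = most replicates below a set limit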;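 also: all wells also contain fluconazole at 8 µg/ml as a sub-toxic cotreatment; 0% = median of DMSO wells and 100% = median of geldanamycin control wells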
# Beta apoptosis – beta cell apoptosis inhibition. INS-1E cytokine-induced death, ATP luminescence, 48 h; percent of positive-control rescue, neutral wells zero. protection from apoptosis, % (test concentration not listed). hit rate 0.8% among 300,000;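 active = Every replicate reaches about 75%, or at least half do and their mean reaches it too, limit read from the data; inconclusive = At least half of replicates reach the limit but their mean does not; inactive = Under half of replicates reach the limit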;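 also: 0% = cytokine-treated negative control wells and 100% = positive control rescue; higher means more ATP so stronger rescue from cytokine killing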
# T cruzi repl – T. cruzi replication inhibition | T. cruzi beta-gal in NIH3T3, luminescence, 90 h | inhibition, % (test concentration not listed) | hit rate 1.4% among 300,000;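 active = mean inhibition across valid replicates above about 55%, limit read from the data; inconclusive = mean below that limit but half or more replicates reach it; inactive = mean below it, under half of replicates reach it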;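 also: signal also drops with host cell toxicity which is not excluded here; 0% = plate median of DMSO wells and 100% = zero luminescence signal; higher percent means less beta-gal luminescence so fewer parasites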
#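 Assay system: NIH/3T3 host cells with β-galactosidase reporter T. cruzi; input: 5,000 host fibroblasts per well; compound: single 50 nL compound addition per well in DMSO; timing: ≥90 h infection period, 3 h prior cell attachment; measured by: GalScreen β-gal luminescence, detergent lysis, 60 min; evaluation: percent inhibition of parasite-derived β-gal signal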
# TAG inh – reduces triacylglycerol accumulation in H9c2 cells. Nile Red lipid (TAG) fluorescence; cells loaded with 200 µM oleic acid. inhibition, % at 12.5 µM. hit rate 0.66% among 230,000. AID 651582;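 active = pattern-corrected inhibition of lipid staining of at least 50% with the nuclear-stain viability signal not falling by more than 50%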;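 also: 0% = DMSO wells and 100% = triacsin C control wells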
# CSC inhib – blocks cancer stem cells. hit rate 1.1% among 300,000. cancer stem cell-like cells viability, luminescence. inhibition, % at 7.5 µM; in the data active = inhibition above about 75%; inconclusive = no clear call, values can overlap the other calls; tested in HMLE shEcad cells
# * hit, by the source's call; ? = inconclusive; / = not tested or not shown.
SMILES,A1 inh,Calb FLC,Beta apoptosis,T cruzi repl,TAG inh,CSC inhib
CC(Oc1ccc(Cl)cc1Cl)c1nc(-c2ccc(NC(=O)c3cccnc3)cc2)no1 (stereo not given),0,2,101*,41,0,20
C[C@@H](NCCc1ccc(O)cc1)[C@@H](O)c1ccc(O)cc1,0,/,-2,-22,-23,-14
O=C(COc1coc(CN2CCCc3ccccc32)cc1=O)Nc1ccc([N+](=O)[O-])cc1,0,-8,-1,1,15,9
COc1ccc(NC(C)C(=O)N/N=C/c2c(O)ccc3ccccc23)cc1 (stereo not given),0,4,64,-5,/,7
CCc1cccc2c(C(=O)COC(=O)c3ccc(O)cc3)c[nH]c12,2,-3,0,56*,/,40
Cc1cccn2c(NC(=O)c3ccccc3F)c(-c3ccccc3)nc12,0,2,0,-12,/,-5
Cc1c(Cl)cccc1NC(=O)Cn1c(CCC(=O)O)ccc1-c1ccccc1,1,12,-16,-11,/,-9
CN(Cc1cccs1)C(=O)CNC(=O)c1ccco1,1,-14,-3,-19,-10,/
Clc1ccc(OCCn2ccnc2)c2ccccc12,1,101*,-6,70*,/,13
Cc1cc(Nc2nc3ccccc3nc2Cl)n(-c2ccc([N+](=O)[O-])cc2)n1,0,-1,77*,55*,/,34
O=[N+]([O-])c1ccc(O)c2cccnc12,1,22,-1,2,0,1
O=C(Nc1ccc(F)c(Cl)c1)Nc1csc2ccccc12,1,-6,83*,26,-14,77*
CN(Cc1ccccc1)C(=O)Cn1nnc(-c2ccccc2)c1COc1ccccc1,/,/,/,/,0,/
Cc1cccc(NC(=O)c2cc(-c3cc(C)cc(C)c3O)n[nH]2)c1,0,-7,7,8,/,76*
CCN1CCN(Cc2ccc(NC(=O)c3cc(NC(=O)c4cncc(-c5ccc(C#N)cc5)c4)cc(OC)c3)cc2C(F)(F)F)CC1,1,1,87*,50,95*,31
O=C(Nc1ccc(Cl)c(Cl)c1)Nc1ccccc1NS(=O)(=O)c1cccs1,-1,31,31,-20,-6,99*
COCCNC(=O)/C(C#N)=C\c1ccc(CNC(=O)C(=O)Nc2ccc(C)c(C)c2)o1,1,-17,0,-7,-5,-4
CCc1nc2nc(C)c(NS(=O)(=O)c3ccc(C)c(C)c3)c(=O)n2[nH]1,0,-3,4,-13,/,1
COc1ccc(-n2c(SCc3ccc([N+](=O)[O-])cc3)nnc2-c2ccc(C)cc2)cc1,0,7,9,70*,/,14
COC(=O)Nc1nc2ccc(C(=O)c3cccs3)cc2[nH]1,0,-1,/,-9,45,55
COc1cccc(C(=O)NC(=S)Nc2ccccc2N2CCOCC2)c1,0,5,8,-3,/,116*
COc1ccccc1NC(=S)N1CCC(c2nc3cc(C)c(C)cc3[nH]2)CC1,0,-5,1,14,/,-8
CCOC(=O)C1=C(C)NC(C)=C(C(=O)OCC)C1c1ccc(C)o1,0,-2,-22,15,-8,-7
COc1ccc(NS(=O)(=O)c2cc(NC(=O)c3cccnc3Cl)ccc2N2CCCC2)cc1,1,11,6,-3,-1,-15
Nc1ccc2c(c1)C(=O)c1ccccc1-2,0,2,5,19,22,-7
SMILES,A1 inh,Calb FLC,Beta apoptosis,T cruzi repl,TAG inh,CSC inhib
C/C=C/c1ccc(OCC(O)CN(C)Cc2ccc(SC)cc2)c(OC)c1 (stereo not given),2,-6,-4,60*,/,8
O=C(Nc1ccccc1N1CCN(C(=O)c2ccccc2)CC1)c1ccc(Cl)cc1,-1,16,3,18,3,4
Cc1cc(N2CCN(c3ccccc3)CC2)nc(NCc2ccccc2)n1,-1,/,36,55*,-35,-14
CCCNCC1C(Oc2ccc(Cl)cc2Cl)C(=O)N1c1cccc(C)c1C (stereo not given),1,-11,44,62*,/,81*
CC(=O)Cn1ncc(Br)c(Br)c1=O,/,11,/,56*,61*,/
Cc1onc(-c2ccccc2)c1C(=O)N1CCC(CO)(Cc2ccccc2)CC1,0,8,-11,14,/,-4
CCCOc1ccc(Cn2c(=O)oc3ccc(C)cc32)cc1,1,-6,/,21,/,11
CCOC(=O)C(=Cc1ccc(OCc2ccc([N+](=O)[O-])cc2)c(OC)c1)C(=O)OCC,3,-6,6,-23,-17,116*
